Measurements as given in ChEMBL document CHEMBL4422685, “Design, synthesis and evaluation of a series of 5-methoxy-2,3-naphthalimide derivatives as AcrB inhibitors for the reversal of bacterial resistance” (Bioorg Med Chem Lett, 2019).

Tests used:
Escherichia coli [1] = assay: Toxicity against wild-type drug-resistant Escherichia coli […] at 128 ug/ml; format: organism-based; conditions: in vivo
In short: (§1)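 MIC determination against wild-type resistant E. coli BW25113 and an isogenic acrB-deleted strain; highest concentration tested 128 mg/L.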

Escherichia coli [2] = assay: Toxicity against AcrB deficient Escherichia coli AcrB lacking at 128 ug/ml; format: organism-based; conditions: in vivo; in short: as §1
[3] = molecular target: T1, Multidrug efflux pump subunit AcrB (Escherichia coli (strain K12)) (UniProt P31224); assay: Inhibition of AcrB in wild-type drug-resistant Escherichia coli […] assessed as potentiation of chloramphenicol-induced antimicrobial activity by measuring chloramphenicol MIC at 8 ug/ml by checkerboard titration method (Rvb =16 ug/ml)
T1 sequence (whole entry): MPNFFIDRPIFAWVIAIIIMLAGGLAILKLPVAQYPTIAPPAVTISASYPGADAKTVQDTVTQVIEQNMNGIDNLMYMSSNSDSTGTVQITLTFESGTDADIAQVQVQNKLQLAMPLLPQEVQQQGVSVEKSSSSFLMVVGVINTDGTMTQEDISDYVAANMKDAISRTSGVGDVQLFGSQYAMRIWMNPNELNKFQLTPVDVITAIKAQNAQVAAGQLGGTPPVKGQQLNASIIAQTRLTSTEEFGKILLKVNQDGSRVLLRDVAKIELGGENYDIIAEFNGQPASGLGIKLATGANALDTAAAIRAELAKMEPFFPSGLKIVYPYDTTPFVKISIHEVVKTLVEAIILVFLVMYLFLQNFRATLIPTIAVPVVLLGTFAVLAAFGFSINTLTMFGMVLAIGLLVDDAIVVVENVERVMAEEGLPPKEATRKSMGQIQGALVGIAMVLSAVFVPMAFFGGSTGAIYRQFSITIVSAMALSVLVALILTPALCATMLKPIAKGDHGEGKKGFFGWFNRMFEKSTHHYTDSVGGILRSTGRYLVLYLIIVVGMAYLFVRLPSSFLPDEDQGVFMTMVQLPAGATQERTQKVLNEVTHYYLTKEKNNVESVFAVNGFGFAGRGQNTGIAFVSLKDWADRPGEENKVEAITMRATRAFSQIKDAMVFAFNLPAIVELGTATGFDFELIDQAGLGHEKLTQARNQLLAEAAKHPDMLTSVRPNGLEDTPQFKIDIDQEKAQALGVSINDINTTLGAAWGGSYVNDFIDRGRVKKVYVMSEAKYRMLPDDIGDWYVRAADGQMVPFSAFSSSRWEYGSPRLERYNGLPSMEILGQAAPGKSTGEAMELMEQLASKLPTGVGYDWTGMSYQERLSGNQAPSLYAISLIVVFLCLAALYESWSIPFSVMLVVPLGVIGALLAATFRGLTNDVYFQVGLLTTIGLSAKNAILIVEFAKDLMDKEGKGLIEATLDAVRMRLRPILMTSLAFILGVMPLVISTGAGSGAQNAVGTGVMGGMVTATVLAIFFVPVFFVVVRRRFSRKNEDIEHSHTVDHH

[4] = molecular target: T1, Multidrug efflux pump subunit AcrB (Escherichia coli (strain K12)); assay: Inhibition of AcrB in wild-type drug-resistant Escherichia coli BW2113 assessed as potentiation of chloramphenicol-induced antimicrobial activity by measuring chloramphenicol MIC at 16 ug/ml by checkerboard titration method (Rvb =16 ug/ml)
[5] = molecular target: T1, Multidrug efflux pump subunit AcrB (Escherichia coli (strain K12)); assay: Inhibition of AcrB in wild-type drug-resistant Escherichia coli […] assessed as potentiation of chloramphenicol-induced antimicrobial activity by measuring chloramphenicol MIC at 32 ug/ml by checkerboard titration method (Rvb =16 ug/ml)
[6] = molecular target: T1, Multidrug efflux pump subunit AcrB (Escherichia coli (strain K12)); assay: Inhibition of AcrB in wild-type drug-resistant Escherichia coli […] assessed as potentiation of chloramphenicol-induced antimicrobial activity by measuring chloramphenicol MIC at 64 ug/ml by checkerboard titration method (Rvb =16 ug/ml)
[7] = molecular target: T1, Multidrug efflux pump subunit AcrB (Escherichia coli (strain K12)); assay: Inhibition of AcrB in wild-type drug-resistant Escherichia coli […] assessed as potentiation of erythromycin-induced antimicrobial activity by measuring erythromycin MIC at 8 ug/ml by checkerboard titration method (reference value: 64 ug/ml)
[8] = molecular target: T1, Multidrug efflux pump subunit AcrB (Escherichia coli (strain K12)); assay: Inhibition of AcrB in wild-type drug-resistant Escherichia coli […] assessed as potentiation of erythromycin-induced antimicrobial activity by measuring erythromycin MIC at 16 ug/ml by checkerboard titration method (reference value: 64 ug/ml)
[9] = molecular target: T1, Multidrug efflux pump subunit AcrB (Escherichia coli (strain K12)); assay: Inhibition of AcrB in wild-type drug-resistant Escherichia coli […] assessed as potentiation of erythromycin-induced antimicrobial activity by measuring erythromycin MIC at 32 ug/ml by checkerboard titration method (reference value: 64 ug/ml)
[10] = molecular target: T1, Multidrug efflux pump subunit AcrB (Escherichia coli (strain K12)); assay: Inhibition of AcrB in wild-type drug-resistant Escherichia coli […] assessed as potentiation of erythromycin-induced antimicrobial activity by measuring erythromycin MIC at 128 ug/ml by checkerboard titration method (reference value: 64 ug/ml)
[11] = molecular target: T1, Multidrug efflux pump subunit AcrB (Escherichia coli (strain K12)); assay: Inhibition of AcrB in wild-type drug-resistant Escherichia coli […] assessed as potentiation of tetraphenyl phosphonium chloride-induced antimicrobial activity by measuring tetraphenyl phosphonium chloride MIC at 8 ug/ml by checkerboard titration method (reference value: 1024 ug/ml)
[12] = molecular target: T1, Multidrug efflux pump subunit AcrB (Escherichia coli (strain K12)); assay: Inhibition of AcrB in wild-type drug-resistant Escherichia coli […] assessed as potentiation of tetraphenyl phosphonium chloride-induced antimicrobial activity by measuring tetraphenyl phosphonium chloride MIC at 16 ug/ml by checkerboard titration method (reference value: 1024 ug/ml)
[13] = molecular target: T1, Multidrug efflux pump subunit AcrB (Escherichia coli (strain K12)); assay: Inhibition of AcrB in wild-type drug-resistant Escherichia coli […] assessed as potentiation of tetraphenyl phosphonium chloride-induced antimicrobial activity by measuring tetraphenyl phosphonium chloride MIC at 32 ug/ml by checkerboard titration method (reference value: 1024 ug/ml)
[14] = molecular target: T1, Multidrug efflux pump subunit AcrB (Escherichia coli (strain K12)); assay: Inhibition of AcrB in wild-type drug-resistant Escherichia coli […] assessed as potentiation of tetraphenyl phosphonium chloride-induced antimicrobial activity by measuring tetraphenyl phosphonium chloride MIC at 128 ug/ml by checkerboard titration method (reference value: 1024 ug/ml)
[15] = molecular target: T1, Multidrug efflux pump subunit AcrB (Escherichia coli (strain K12)); assay: Inhibition of AcrB in wild-type drug-resistant Escherichia coli […] assessed as potentiation of levofloxacin-induced antimicrobial activity by measuring levofloxacin MIC at 8 ug/ml by checkerboard titration method (reference value: 0.063 ug/ml)
[16] = molecular target: T1, Multidrug efflux pump subunit AcrB (Escherichia coli (strain K12)); assay: Inhibition of AcrB in wild-type drug-resistant Escherichia coli […] assessed as potentiation of levofloxacin-induced antimicrobial activity by measuring levofloxacin MIC at 16 ug/ml by checkerboard titration method (reference value: 0.063 ug/ml)
[17] = molecular target: T1, Multidrug efflux pump subunit AcrB (Escherichia coli (strain K12)); assay: Inhibition of AcrB in wild-type drug-resistant Escherichia coli […] assessed as potentiation of levofloxacin-induced antimicrobial activity by measuring levofloxacin MIC at 64 ug/ml by checkerboard titration method (reference value: 0.063 ug/ml)
Escherichia coli [18] = assay: Disruption of Escherichia coli inner membrane integrity at 128 ug/ml after 10 mins by DiOC2(3) probe based fluorescence assay; format: ADME, organism-based; conditions: in vivo
In short: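 Bacterial suspensions pre-exposed to compound for 10 min, then DiOC2(3) added and fluorescence followed to plateau. Cells re-energized with 0.5% glucose; membrane potential (inside negative) read as fluorescence rise to plateau, then collapsed with the proton ionophore CCCP. Untreated cells run alongside.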

| Compound | Activity (Escherichia coli [1]) | Activity (Escherichia coli [2]) | MIC [3] | MIC [4] | MIC [5] | MIC [6] | MIC [7] | MIC [8] | MIC [9] | MIC [10] | MIC [11] | MIC [12] | MIC [13] | MIC [14] | MIC [15] | MIC [16] | MIC [17] | Activity (Escherichia coli [18]) |
| --- | --- | --- | --- | --- | --- | --- | --- | --- | --- | --- | --- | --- | --- | --- | --- | --- | --- | --- |
| COc1cccc2cc3c(cc12)C(=O)N(Cc1ccccc1)C3=O | Non-Toxic | Non-Toxic | 16 µg/mL | 16 µg/mL | 16 µg/mL | 16 µg/mL | 32 µg/mL | 32 µg/mL | 32 µg/mL | 16 µg/mL | 1020 µg/mL | 1020 µg/mL | 1020 µg/mL | 512 µg/mL | 0.063 µg/mL | 0.063 µg/mL | 0.063 µg/mL | Non-Toxic |
| CCc1ccccc1N1C(=O)c2cc3cccc(OC)c3cc2C1=O | Non-Toxic | Non-Toxic | 16 µg/mL | 16 µg/mL | 16 µg/mL | 16 µg/mL | 64 µg/mL | 64 µg/mL | 64 µg/mL | 32 µg/mL | 1020 µg/mL | 1020 µg/mL | 1020 µg/mL | 512 µg/mL | 0.063 µg/mL | 0.063 µg/mL | 0.0313 µg/mL | Non-Toxic |
| COc1cccc2cc3c(cc12)C(=O)N(C)C3=O | Non-Toxic | Non-Toxic | 16 µg/mL | 16 µg/mL | 16 µg/mL | 16 µg/mL | 64 µg/mL | 64 µg/mL | 64 µg/mL | 32 µg/mL | 1020 µg/mL | 1020 µg/mL | 1020 µg/mL | 1020 µg/mL | 0.063 µg/mL | 0.063 µg/mL | 0.0313 µg/mL | Non-Toxic |
| COc1cccc2cc3c(cc12)C(=O)N(C(C)C)C3=O | Non-Toxic | Non-Toxic | 8 µg/mL | 8 µg/mL | 8 µg/mL | 8 µg/mL | 32 µg/mL | 32 µg/mL | 32 µg/mL | 32 µg/mL | 1020 µg/mL | 1020 µg/mL | 1020 µg/mL | 512 µg/mL | 0.063 µg/mL | 0.063 µg/mL | 0.0313 µg/mL | Non-Toxic |
| COc1cccc2cc3c(cc12)C(=O)N(c1ccccc1Cl)C3=O | Non-Toxic | Non-Toxic | 16 µg/mL | 16 µg/mL | 16 µg/mL | 16 µg/mL | 64 µg/mL | 64 µg/mL | 64 µg/mL | 16 µg/mL | 1020 µg/mL | 1020 µg/mL | 1020 µg/mL | 512 µg/mL | 0.063 µg/mL | 0.063 µg/mL | 0.063 µg/mL | Non-Toxic |
